ChEMBL document CHEMBL1139669, “8-Fluoroimidazo[1,2-a]pyridine: synthesis, physicochemical properties and evaluation as a bioisosteric replacement for imidazo[1,2-a]pyrimidine in an allosteric modulator ligand of the GABA A receptor” (Bioorg Med Chem Lett, 2006)

Assays:
[1] = Dissociation constant, pKa of the compound; assay type: physicochemical
How it was run: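 pKa determined from changes in the UV chromophore during a pH titration.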

[2] = Distribution coefficient, log D at pH 7.4; assay type: physicochemical; details: octanol/water
How it was run: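 Shake-flask partitioning between octanol and pH 7.4 aqueous buffer, shaken 20 min. logD7.4 is taken as the ratio of concentrations in octanol and in buffer.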

[3] = target: T1, GABA-A receptor; alpha-3/beta-3/gamma-2 (Homo sapiens, UniProt P18507+P28472+P34903); experiment: Displacement of [3H]Ro 15-1788 from human GABA-Aalpha3 receptor plus beta-3-gamma-2 expressed in mouse L(tk-) cells; assay type: cell-based
T1 sequence (P18507 whole entry): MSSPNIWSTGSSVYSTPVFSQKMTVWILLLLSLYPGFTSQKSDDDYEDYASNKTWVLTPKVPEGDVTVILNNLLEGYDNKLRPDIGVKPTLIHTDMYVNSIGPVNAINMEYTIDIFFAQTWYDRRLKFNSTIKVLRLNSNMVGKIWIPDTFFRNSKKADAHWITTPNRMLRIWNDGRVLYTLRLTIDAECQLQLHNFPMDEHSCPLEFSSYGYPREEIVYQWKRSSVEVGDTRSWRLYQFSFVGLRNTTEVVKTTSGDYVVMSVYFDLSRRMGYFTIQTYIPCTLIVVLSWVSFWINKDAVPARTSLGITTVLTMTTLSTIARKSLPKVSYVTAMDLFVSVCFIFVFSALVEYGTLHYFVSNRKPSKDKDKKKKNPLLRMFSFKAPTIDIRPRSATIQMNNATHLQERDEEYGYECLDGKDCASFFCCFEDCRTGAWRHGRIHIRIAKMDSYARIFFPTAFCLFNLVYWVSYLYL
T1 sequence (P28472 whole entry): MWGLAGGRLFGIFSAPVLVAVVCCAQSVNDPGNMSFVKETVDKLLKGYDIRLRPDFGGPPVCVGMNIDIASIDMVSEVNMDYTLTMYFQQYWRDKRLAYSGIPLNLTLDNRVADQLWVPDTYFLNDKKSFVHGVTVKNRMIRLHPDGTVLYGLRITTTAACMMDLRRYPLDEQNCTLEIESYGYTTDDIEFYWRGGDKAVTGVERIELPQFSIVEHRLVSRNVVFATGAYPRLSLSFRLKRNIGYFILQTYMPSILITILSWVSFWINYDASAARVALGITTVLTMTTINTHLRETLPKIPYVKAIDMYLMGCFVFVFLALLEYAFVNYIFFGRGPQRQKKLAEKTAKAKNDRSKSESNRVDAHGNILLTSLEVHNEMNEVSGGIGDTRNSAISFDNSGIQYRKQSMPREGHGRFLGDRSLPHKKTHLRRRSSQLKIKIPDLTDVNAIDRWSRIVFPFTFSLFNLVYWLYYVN
T1 sequence (P34903 whole entry): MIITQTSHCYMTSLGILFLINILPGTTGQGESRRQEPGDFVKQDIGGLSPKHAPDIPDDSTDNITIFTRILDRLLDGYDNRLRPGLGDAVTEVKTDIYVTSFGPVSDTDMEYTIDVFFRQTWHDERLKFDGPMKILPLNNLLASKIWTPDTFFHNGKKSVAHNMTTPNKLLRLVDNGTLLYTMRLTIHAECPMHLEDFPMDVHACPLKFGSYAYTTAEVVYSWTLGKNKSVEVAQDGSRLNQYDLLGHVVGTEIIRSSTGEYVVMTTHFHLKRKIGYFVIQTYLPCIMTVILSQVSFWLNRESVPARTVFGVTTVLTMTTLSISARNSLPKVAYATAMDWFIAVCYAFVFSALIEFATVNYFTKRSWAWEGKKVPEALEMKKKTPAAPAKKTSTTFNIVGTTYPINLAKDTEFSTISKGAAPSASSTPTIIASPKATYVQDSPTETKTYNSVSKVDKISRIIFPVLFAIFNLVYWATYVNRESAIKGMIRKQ
How it was run: (§1)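 Competition binding against [³H]Ro15-1788 used at twice its Kd, with human GABA-A αxβ3γ2 receptors (α1 or α3) stably expressed in mouse LTK fibroblasts. Ki was calculated by Cheng-Prusoff from the inhibition curves. Values are means of three determinations.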

[4] = target: T2, GABA-A receptor; alpha-1/beta-3/gamma-2 (Homo sapiens) (UniProt P14867+P18507+P28472); experiment: Efficacy against GABA-Aalpha1 receptor plus beta-3-gamma-2 expressed in mouse L(tk-) cells relative to chlorodiazepoxide by electrophysiology method; assay type: functional, cell-based
How it was run: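 Human GABA-A α1β3γ2 receptors stably expressed in mouse LTK fibroblasts. Electrophysiology measured maximum modulation of the GABA EC20 response, expressed relative to the maximal response of the full agonist chlordiazepoxide. Means of at least 5 determinations.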

[5] = target: GABA-A receptor; alpha-3/beta-3/gamma-2 (Homo sapiens) (UniProt P18507+P28472+P34903); experiment: Efficacy against GABA-Aalpha3 receptor plus beta-3-gamma-2 expressed in mouse L(tk-) cells relative to chlorodiazepoxide by chlorine flux assay; assay type: functional, cell-based
How it was run: (§2)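 Human GABA-A αxβ3γ2 receptors (α1 or α3) stably expressed in mouse LTK fibroblasts. ³⁶Cl⁻ flux assay with drug at 1000× Ki and GABA at EC20. Efficacy expressed relative to the maximal response of the full agonist chlordiazepoxide. Means of at least 7 determinations.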

[6] = target: T3, GABA-A receptor; alpha-1/beta-3/gamma-2 (Homo sapiens, UniProt P14867+P18507+P28472); experiment: Displacement of [3H]Ro 15-1788 from human GABA-Aalpha1 receptor plus beta-3-gamma-2 expressed in mouse L(tk-) cells; assay type: cell-based; how it was run: as §1
T3 sequence (P14867 whole entry): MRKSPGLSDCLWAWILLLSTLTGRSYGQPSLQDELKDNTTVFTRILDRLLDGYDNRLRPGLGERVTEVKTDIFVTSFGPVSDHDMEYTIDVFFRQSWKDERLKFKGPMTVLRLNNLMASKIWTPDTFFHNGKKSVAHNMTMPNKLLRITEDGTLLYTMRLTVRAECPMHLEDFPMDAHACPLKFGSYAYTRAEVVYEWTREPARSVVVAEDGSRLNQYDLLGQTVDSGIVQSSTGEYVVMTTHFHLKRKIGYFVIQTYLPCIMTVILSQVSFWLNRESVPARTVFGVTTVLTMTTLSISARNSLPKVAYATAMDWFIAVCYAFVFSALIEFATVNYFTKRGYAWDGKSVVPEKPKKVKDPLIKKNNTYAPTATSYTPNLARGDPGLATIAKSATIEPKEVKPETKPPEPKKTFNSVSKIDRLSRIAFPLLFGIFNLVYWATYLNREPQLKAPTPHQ
T3 sequence (P18507 whole entry): T1 sequence (P18507 whole entry)
T3 sequence (P28472 whole entry): T1 sequence (P28472 whole entry)

[7] = target: T2, GABA-A receptor; alpha-1/beta-3/gamma-2 (Homo sapiens); experiment: Efficacy against GABA-Aalpha1 receptor plus beta3gamma2 expressed in mouse L(tk-) cells relative to chlorodiazepoxide by chlorine flux assay; assay type: functional, cell-based; how it was run: as §2

Row | SMILES | pKa [1] | logD [2] | Ki [3] | Efficacy [4] | Efficacy [5] | Ki [6] | Efficacy [7]
1 | CC(C)(O)c1ccn2ccnc2n1 | 5.4 | 0.1 | – | – | – | – | –
2 | CC(C)(O)c1ccn2ccnc2c1F | 5.4 | 1.1 | – | – | – | – | –
3 | Fc1cccn2ccnc12 | 4.9 | 0.9 | – | – | – | – | –
4 | c1cnc2nccn2c1 | 4.9 | -0.2 | – | – | – | – | –
5 | c1ccn2ccnc2c1 | 6.9 | 0.8 | – | – | – | – | –
6 | CC(C)(O)c1ccn2ccnc2c1 | 7.2 | 0.6 | – | – | – | – | –

More lines, now with the values ahead:

Row | pKa [1] | logD [2] | Ki [3] | Efficacy [4] | Efficacy [5] | Ki [6] | Efficacy [7] | SMILES
7 | – | – | 320 pM | 34% | 104% | 200 pM | – | CC(C)(O)c1ccn2c(-c3ccc(F)c(-c4ccccc4C#N)c3)cnc2c1F
8 | – | – | 470 pM | 60% | 79% | 710 pM | – | CC(C)(O)c1ccn2c(-c3ccc(F)c(-c4ccccc4C#N)c3)cnc2n1
9 | – | – | 5160 pM | – | 61% | 4350 pM | 35% | CC(C)(O)c1ccn2c(-c3ccc(F)c(-c4ccccc4C#N)c3)cnc2c1
